# hIAP block: human IAP inhibitors, primary screen, biochemical, luminescence, uHTS; purified IAP, CDP-Star luminescence, 30 min; inhibition, % at 10 µM; 330,000 compounds, 0.12% hits; AID 2544, 2010;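 active = inhibition reaching a set limit with compound at 10 µM in the primary screen, cut at about 35% in these data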;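 note: plate controls were DMSO wells with enzyme for no effect and no-enzyme buffer wells for full effect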
# Target sequence (P09923 whole entry, looked up): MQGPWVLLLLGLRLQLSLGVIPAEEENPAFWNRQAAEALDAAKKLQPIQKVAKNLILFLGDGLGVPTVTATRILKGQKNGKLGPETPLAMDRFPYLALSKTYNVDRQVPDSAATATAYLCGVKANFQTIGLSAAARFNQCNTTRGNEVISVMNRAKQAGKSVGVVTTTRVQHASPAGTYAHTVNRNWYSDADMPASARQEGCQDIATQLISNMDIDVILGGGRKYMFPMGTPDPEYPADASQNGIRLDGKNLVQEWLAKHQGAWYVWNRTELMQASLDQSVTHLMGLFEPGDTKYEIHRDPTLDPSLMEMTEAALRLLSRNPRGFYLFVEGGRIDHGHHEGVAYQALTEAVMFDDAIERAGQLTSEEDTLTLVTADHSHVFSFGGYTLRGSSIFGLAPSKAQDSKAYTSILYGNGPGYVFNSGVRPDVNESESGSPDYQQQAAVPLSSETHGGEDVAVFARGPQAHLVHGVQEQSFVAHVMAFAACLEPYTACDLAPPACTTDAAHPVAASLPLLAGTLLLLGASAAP
# bIAP inhibitor: bovine intestinal alkaline phosphatase inhibitors, primary screen, selectivity assay for TNAP inhibitor project, biochemical, bovine IAP, CDP-star luminescence; AID 1019, 2008; inhibition, % at 20 µM; 190,000 tested, under 10 active; purified bovine IAP, 30 min; alkaline phosphatase, intestinal [Bos taurus];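 active = over 50% inhibition of intestinal alkaline phosphatase at 20 µM in the single-dose screen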
#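 Assay system: bovine IAP enzyme; medium: DEA buffer 100 mM, pH 9.8, with MgCl2 1.0 mM, ZnCl2 0.02 mM; doses: 20 µM single dose; incubation: enzyme reaction for 30 min at room temperature; detection: CDP-star luminescence signal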
# mIAP activ: activators of mouse IAP, primary screen, biochemical, luminescence, uHTS. muIAP, CDP-Star luminescence, 30 min; hits give high values; 1 = vehicle-only enzyme signal, 0 = enzyme-free wells. intestinal alkaline phosphatase [Mus musculus]. AID 2805, 2010. activation factor at 10 µM. 330,000 compounds, 0.24% hits;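 active = activation factor of at least 2 at 20 µM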
#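 Assay system: mouse IAP enzyme; Reagent: CDP-Star chemiluminescent phosphatase substrate; Compound: DMSO-dissolved test compounds; Incubation: 30 min, room temperature; Technique: luminescence from enzymatic CDP-Star hydrolysis; Controls: DMSO-only wells and no-enzyme negative control.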
# hIAP act: human IAP activators, primary screen, biochemical, luminescence, uHTS | Intestinal-type alkaline phosphatase (Homo sapiens), P09923 | purified human IAP, CDP-Star luminescence, 30 min; hits give high values; 1 = vehicle-only enzyme, 0 = enzyme-free background | activation factor at 10 µM | 330,000 compounds, 0.16% hits;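 active = activation factor of the enzyme at least 2-fold when tested at 20 µM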
# mIAP block: inhibitors of mouse IAP, primary screen, biochemical, luminescence, uHTS; intestinal alkaline phosphatase [Mus musculus]; purified mouse IAP, CDP-Star luminescence, 30 min; inhibition, % at 10 µM; 330,000 compounds, 0.2% hits; AID 2806, 2010;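 active = inhibition of at least 40% at 10 µM in the primary screen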;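 note: plate controls were DMSO with enzyme for no effect and no enzyme wells for full effect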
# bIAP act: bovine intestinal alkaline phosphatase activators, primary screen, biochemical, bovine IAP, CDP-star luminescence | 200,000 compounds, 0.17% hits | purified bovine IAP, 30 min; hits give high values; fold of DMSO-control signal, blank-subtracted | alkaline phosphatase, intestinal [Bos taurus] | activation factor at 20 µM;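 active = activation factor of 2 or more at 20 µM, a signal rise over negative controls twice the positive control's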
# mIAP inh confirm: inhibitors of mouse IAP, confirmation, biochemical, luminescence, single concentration. shares compounds with mIAP block. purified mouse IAP, CDP-Star luminescence, 30 min. inhibition, % at 10 µM. 11,000 compounds, 4.7% hits. AID 434971, 2010;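 active = inhibition of at least 40% at 10 µM in either of the two replicates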;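 note: plate controls were DMSO wells with enzyme for no effect and buffer wells lacking enzyme for full effect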
# Active calls of the source: *; i = inactive; . = no result shown. The list is not random: actives were taken first. Their share in the collection is about 0.77%.
SMILES,hIAP block,bIAP inhibitor,mIAP activ,hIAP act,mIAP block,bIAP act,mIAP inh confirm
COc1ccc(CN2C3CCCC2CC(NC(=O)Nc2cccc(C)c2)C3)cc1 (configuration not stated),5,7,12*,0.95,i,0.9,i
CCOc1ccccc1NC(=O)C(NCC1(N2CCCCC2)CCCCC1)c1ccccc1 (configuration not stated),4,35,1,0.96,-5,0.7,.
Nc1ccccc1NC(=O)NC(=O)c1ccccc1,14,.,0.95,0.86,5,.,.
CC(=O)Oc1cc(C(=O)OCC(=O)N2CCc3ccccc3C2)cc(OC(C)=O)c1OC(C)=O,-27,.,0.55,1.3,46*,.,51*
O=C1/C(=C\c2ccco2)SC(=S)N1C1CCCCC1,15,.,0.6,0.85,40*,.,52*
Cc1ccc(NC(=S)NC(NC(=O)c2ccccc2)C(Cl)(Cl)Cl)c(C)c1 (configuration not stated),-6,-18,1.8,1.1,-84,1.2,.
O=C(Nc1ccccc1)Nc1csc2ccccc12,-4,.,3.2*,1,-223,.,-108
Cc1ccccc1NC(=O)Cn1nc(C)n2cccc2c1=O,13,.,0.94,0.87,6,.,.
O=C(CCS(=O)(=O)Cc1ccccc1F)NCCc1ccc(Cl)cc1,2,.,1,0.98,-3,.,.
CC1(C)NC(=O)N(CC(=O)N2CCN(c3cccc(Cl)c3)CC2)C1=O,9,.,0.99,0.91,1,.,.
CCCC(=O)Nc1nnc(-c2ccco2)s1,-2,4,0.91,1,9,1,.
S=C(NCc1ccccc1)NC1CCSc2ccccc21 (configuration not stated),-6,.,4.4*,1.1,-342,.,-151
O=c1oc2cc(O)ccc2s1,-11,.,0.52,1.1,48*,.,72*
CC(C)=CCc1c(O)c(CC=C(C)C)c2c(c1O)-c1cc(O)c(O)cc1CC2,0,.,0.38,1,62*,.,60*
O=C(O)CC(CCc1ccccc1)OC1OC(CO)C(O)C(O)C1O (configuration not stated),0,.,0.24,1,76*,.,80*
COc1ccc(NC(=O)c2csc(Cc3ccccc3)n2)cc1,13,.,0.93,0.87,7,0.4,.
CCOc1cc(/C=N/Nc2nc(-c3cccs3)c(NC(C)=O)s2)ccc1O,14,.,0.59,0.86,41*,.,44*
CN(CCCS(=O)(=O)[O-])c1ccc(/C=C/c2ccc3ccccc3[n+]2C)cc1,19,.,0.98,0.81,2,.,.
Cc1cc(C)cc(NC(=O)Nc2cc(S(=O)(=O)N(C)C)ccc2C)c1,-2,.,4.9*,1,-388,.,-243
CCOc1ncccc1C(=O)OCC(=O)NCc1ccc(C(=O)OC)cc1,-5,.,1.1,1.1,-9,.,.
O=C(NCCCc1ccccc1)Nc1ccccc1,-1,2,1.3,1,-35,1,.
CC(=O)c1ccc(N(CC(=O)NC2CCS(=O)(=O)C2)S(=O)(=O)c2ccc(Cl)cc2)cc1 (configuration not stated),21,.,1,0.79,-1,.,.
CCN=C1SC(C(=O)Nc2cccc(C)c2)CC(=O)N1CC (configuration not stated),-6,9,1,1.1,0,0.9,.
S=C(Nc1ccccc1Oc1ccccc1)NC1CCCC1,-5,-1,1.4,1.1,-43,1,.
Cc1ccc(S(=O)(=O)Nc2cccc(/C=C/C(=O)O)c2)cc1,-3,2,1,1,-4,1,.
SMILES,hIAP block,bIAP inhibitor,mIAP activ,hIAP act,mIAP block,bIAP act,mIAP inh confirm
Cc1cccc(NC(=O)NC(C)CCc2ccccc2)c1 (configuration not stated),-4,-13,2.8*,1,-180,1.1,-183
CN1CCN(C(=O)c2ccccc2NC(=O)c2ccccc2)CC1,15,.,0.95,0.85,5,.,.
O=C(NCc1ccco1)c1ccccc1Br,-2,5,1.1,1,-8,1,.
CCOc1ccc(CCNC(=O)COC(=O)CSc2ccc(C)cc2)cc1OCC,0,.,0.89,1,11,.,.
CN1C(=O)CSc2ccc(NC(=O)NCCC3=CCCCC3)cc21,-96,12,3.8*,2,-279,0.9,-122
N#Cc1c(-c2ccccc2)nc(N2CCCCCC2)[nH]c1=O,1,1,0.95,0.99,5,1,.
O=C1OC2(c3ccccc31)c1cc(I)c(O)c(I)c1Oc1c2cc(I)c(O)c1I,26,.,0.56,0.74,44*,.,64*
COc1ccc(COc2cccc3ccc(C)nc23)cc1F,7,.,0.95,0.93,5,.,.
CC1CN(C(=O)COC(=O)[C@@H](NC(=O)c2ccccc2Cl)C(C)C)CC(C)O1 (some centres not stated),-3,.,1,1,-3,.,.
COc1ccc(/C=C/C(=O)OCC(=O)NCCc2ccccc2)c(OC)c1,-1,.,1.1,1,-6,.,.
C#CCOCCOCCOCCNc1nc(N2CCN(C(=O)CCCCCCCCCCNC(=O)[C@H]([C@@H](C)CC)n3cc(CCCCCN)nn3)CC2)nc(N2CCN(C(=O)CCCCCCCCCCNC(=O)[C@H](CO)n3cc(CCCCCN)nn3)CC2)n1,3,.,2.1*,0.97,-110,.,-151
O=C(Nc1nc(-c2ccco2)c(-c2ccco2)s1)C1CC(=O)N(c2ccc3c(c2)OCCO3)C1 (configuration not stated),9,5,0.46,0.91,54*,0.9,69*
NS(=O)(=O)c1ccc(O)c(N2C(=O)c3cccc4c(C(=O)c5ccccc5)ccc(c34)C2=O)c1,.,14,.,.,.,0.9,.
Oc1ccc(/C=N/Nc2cc(N3CCOCC3)nc(N3CCOCC3)n2)cc1O,-11,4,0.58,1.1,42*,1,63*
Cc1ccc(NC(=O)COC(=O)Cn2cnc3ccccc32)c(C)c1,-2,.,0.95,1,5,.,.
Cc1cccc(C2=NN(c3ccccc3)[C@H](CO)[C@H]2c2ccccc2)c1,.,.,2.2*,.,-120,.,-107

# Screens deposited in PubChem BioAssay by Sanford-Burnham Center for Chemical Genomics.
